M4 ag: human M4 muscarinic receptor agonists, primary screen, CHO-K1 cells, Fluo-8 calcium fluorescence. hit rate 0.14% among 360,000. activation, % at 3 µM. Muscarinic acetylcholine receptor M4 (Homo sapiens), P08173. CHO-K1 hM4/Gqi5; vehicle 0%, full acetylcholine response 100%. AID 624127, 2012;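 active = activation above the run mean over all test wells plus 3 SD, cut at about 32% in these data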;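 note: peak over basal fluorescence ratio per well then scaled between controls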
CHRM5 antagonist: human M5 muscarinic receptor antagonists, primary screen, CHO cells, Fluo-8 calcium fluorescence. Muscarinic acetylcholine receptor M5 (Homo sapiens), P08912. CHO-hM5 cells, ACh EC80. inhibition, % at 3 µM. hit rate 0.59% among 360,000;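 active = inhibition above a per-plate cutoff, the mean of that plate's test compounds plus 3 SD, cut at about 27% in these data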
Target sequence (P08912 whole entry, looked up): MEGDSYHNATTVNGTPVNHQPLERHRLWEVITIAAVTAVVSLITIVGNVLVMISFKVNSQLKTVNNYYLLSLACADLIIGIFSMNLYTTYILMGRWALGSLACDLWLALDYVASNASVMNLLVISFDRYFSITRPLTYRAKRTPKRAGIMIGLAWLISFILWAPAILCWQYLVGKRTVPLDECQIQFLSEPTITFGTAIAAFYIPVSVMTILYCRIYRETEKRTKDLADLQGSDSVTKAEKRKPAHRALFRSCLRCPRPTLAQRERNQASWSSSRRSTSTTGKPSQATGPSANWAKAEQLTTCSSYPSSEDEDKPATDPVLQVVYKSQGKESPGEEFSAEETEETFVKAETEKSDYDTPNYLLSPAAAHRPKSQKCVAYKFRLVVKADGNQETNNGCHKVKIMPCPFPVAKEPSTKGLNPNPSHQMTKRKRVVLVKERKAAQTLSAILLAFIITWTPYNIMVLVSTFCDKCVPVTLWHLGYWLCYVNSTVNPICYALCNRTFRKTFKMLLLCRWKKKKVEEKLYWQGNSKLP
CHRM4 antagonist: human M4 muscarinic receptor antagonists, primary screen, CHO cells, Fluo-8 calcium fluorescence; hit rate 0.73% among 360,000; Muscarinic acetylcholine receptor M4 (Homo sapiens), P08173; inhibition, % at 3 µM; CHO-hM4 cells, ACh EC80;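 active = inhibition above its plate's cutoff, the mean inhibition of sample wells plus 3 SD, cut at about 27% in these data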
M5 ag: human M5 muscarinic receptor agonists, primary screen, CHO-K1 cells, Fluo-8 calcium fluorescence; activation, % at 3 µM; CHO-K1 hM5 cells; 0% DMSO wells, 100% maximal acetylcholine response; hit rate 0.19% among 360,000; AID 624037, 2012;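 active = activation above the run's mean over test compounds plus 3 SD, cut at about 23% in these data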;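 note: signal is peak over basal fluorescence ratio across the kinetic read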
M4 PAM: human M4 muscarinic receptor positive allosteric modulators, primary screen, CHO-K1 cells, Fluo-8 calcium fluorescence | CHO-K1 hM4/Gqi5, ACh EC20; 0% = ACh EC20, 100% = maximal ACh | hit rate 0.4% among 360,000 | Muscarinic acetylcholine receptor M4 (Homo sapiens), P08173 | activation, % at 3 µM;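 active = activation above its plate's cutoff, the mean activation of sample wells plus 3 SD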
M5 PAM: human M5 muscarinic receptor positive allosteric modulators, primary screen, CHO-K1 cells, Fluo-8 calcium fluorescence; Muscarinic acetylcholine receptor M5 (Homo sapiens), P08912; CHO-K1 hM5, ACh EC20 PAM; 0% = ACh EC20, 100% = ACh EC100; activation, % at 3 µM; hit rate 0.3% among 360,000; AID 624038, 2012;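 active = activation above the run cutoff, the mean activation of all test compounds plus 3 SD, cut at about 18% in these data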
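System – CHO-K1 hM5 cells · Compound – 3 µM, single dose · Incubation – compound preincubation 140 s before EC20 acetylcholine addition · Technique – Fluo-8 calcium fluorescence · Measure – Max/basal fluorescence ratio as % of EC20–EC100 ACh window · Benchmarks – low control EC20 acetylcholine (0%), high control EC100 acetylcholine (100%) · Replication – singlicate, one well per test compound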
A number is an active result; i = inactive; ! = not confirmed by another sample. A selection: hits, their analogues and other compounds. The true share with any hit is near 1.8%.

SMILES	M4 ag	CHRM5 antagonist	CHRM4 antagonist	M5 ag	M4 PAM	M5 PAM
COc1ccc(Oc2nc3c(c(=O)n(C)c(=O)n3C)n2Cc2ccccc2)cc1	i	i	i	i	30.5	i
CN(C)CCCOC(=O)C1c2ccccc2Oc2ccccc21	i	97.2	94.6	i	i	i
O=C(CC1C(=O)NCCN1CC1CCCCC1)NCc1cc(F)ccc1F (centres undefined)	i	27.2	i	i	i	i
CCOC(=O)C1=CCN(S(=O)(=O)c2ccccc2C)C1c1cccc(Br)c1 (centres undefined)	i	i	i	i	i	i
O=C(CSc1ncnc2sccc12)NCc1ccc2c(c1)OCO2	i	i	i	i	i	i
CCNC(=O)CN(C1CCCCC1)S(C)(=O)=O	i	i	i	i	22.3	i
CC(C)(C)CN1CCC(Oc2cccc(C(=O)N3CCNC(=O)C3(C)C)c2)CC1	i	30.9	i	i	i	i
Cc1nn(-c2ccccc2)c(C)c1C(=O)OCC(=O)Nc1ccccc1C(F)(F)F	i	i	i	i	23.1	i
CC(C)(C)NC(=O)C(c1cccs1)N(C(=O)c1csnn1)c1cccc(F)c1 (centres undefined)	i	i	i	i	i	i
CC(=O)Nc1ccc(-n2nnnc2SCC(=O)Nc2cccc(NC(=O)c3ccco3)c2)cc1	i	i	26	i	i	i
CCCC(=O)N1CCN(c2nc3ccc(Br)cc3s2)CC1	i	i	i	i	28.9	i
CCOC(=O)c1sc(NS(=O)(=O)c2ccccc2)nc1C	i	i	i	i	i	i
Cc1cc(NC(=O)Nc2ccc(OCc3ccccc3)cc2)n(C)n1	i	i	i	i	i	i
CC1CCN(c2ccccc2NC(=O)c2ccc(C#N)cc2F)CC1	i	i	i	i	23	i
CNc1ccc(C2(O)C(=O)c3ccccc3C2=O)cc1	i	i	i	i	i	i
O=C(CSc1nc(N2CCOCC2)nc(N2CCOCC2)n1)Nc1ccc([N+](=O)[O-])cc1	i	i	i	i	i	21.6
CC(C)c1cc(C(=O)NCc2ccc(F)cc2)c(N)s1	i	i	i	i	i	18
Cc1cc(=O)[nH]c2c1c(-c1ccccc1)nn2C	i	i	100.2	i	i	i
COCCn1c(=S)[nH]c2cc(C(=O)N3CCCC(C)C3)ccc2c1=O (centres undefined)	i	i	i	i	i	i
C[C@H](CO)N1C[C@H](C)[C@H](CN(C)C(=O)Nc2ccnc(N3CCOCC3)c2)OCc2cnnn2CCCC1=O	i	i	i	i	i	i
O=C(c1cccs1)N1CCN=C1SCc1cccnc1	i	i	i	i	i	19.7
O=C(c1ccc(OC2CCN(Cc3ccccn3)CC2)cc1)N1CCCC(O)C1 (centres undefined)	i	i	i	i	i	23.7
CC(=O)Nc1ccc(S(=O)(=O)N2CCC(NC(=O)C(Cc3cccn3C)NC(C)=O)CC2)cc1 (centres undefined)	i	i	i	i	i	28
COc1ccc(Cl)cc1N(CC(=O)NC(C)(C)C)S(=O)(=O)c1ccc(C)c([N+](=O)[O-])c1	i	i	i	i	22	i
Cc1n(Cc2ccccc2)c2ccccc2[n+]1Cc1ccccc1	i	28	i	i	i	i
SMILES	M4 ag	CHRM5 antagonist	CHRM4 antagonist	M5 ag	M4 PAM	M5 PAM
O=C(COc1ccc(F)cc1)Nc1nc(-c2cccnc2)cs1	i	i	i	i	i	i
CCOC(=O)Cc1csc(N/N=C\c2cccc(Br)c2)n1	i	i	i	i	i	i
O=S(=O)(Nc1cccnc1)c1ccc(Cl)cc1	i	i	i	i	20.1	i
CC(C)(C)n1nnnc1C(c1cccs1)N(Cc1cccnc1)Cc1ccco1 (centres undefined)	i	70.0	i	i	i	i
CCCN1C=CC(=CC=C(C#N)C#N)C=C1	i	i	i	31.0	i	i
CSCCC(NS(=O)(=O)c1ccc(Cl)cc1)C(=O)OCC(=O)c1c(C)[nH]c2ccccc12 (centres undefined)	i	i	32.7	i	i	i
O=C1NC2(CCCCCC2)N=C1c1ccc(Br)cc1	i	i	35.1	i	i	i
CN(Cc1ccccc1N1CCCC1)C(=O)c1cc2cc(Cl)ccc2o1	i	i	i	i	i	i
CCOC(=O)C1CCN(C(=O)COc2ccc3c(c2)OCO3)CC1	i	i	i	i	i	i
CCCCC1NC(C(=O)O)CS1 (centres undefined)	i	i	i	i	i	i
Cc1ccc(SCCNS(C)(=O)=O)cc1	i	i	i	i	i	22
CCN1CCN(Cc2ccc(C(=O)Nc3ccc(C)c(NCc4cnc(NC(=O)OC)cn4)c3)cc2C(F)(F)F)CC1	i	i	33!	i	i	i
Cc1cccc(C(O)c2ncc(-c3ccc(C(F)(F)F)cc3)[nH]2)c1C (centres undefined)	i	i	i	i	i	i
Cc1ccc(OCC(=O)NC(=S)Nc2cccc(C)n2)cc1	i	i	i	i	i	i
COc1ccccc1C(C[N+](=O)[O-])c1c(N)n(C)c(=O)n(C)c1=O (centres undefined)	i	i	i	i	i	i
Cc1ccc(S(=O)(=O)c2nnn3c2nc(NCCCN2CCCC2=O)c2ccccc23)cc1C	i	i	i	i	i	i
CCOc1ccccc1N1CC(C(=O)N2CCOCC2)CC1=O (centres undefined)	i	i	i	i	i	i
O=[N+]([O-])c1ccc(N/N=C/c2c[nH]c3ccccc23)cc1	i	28	i	i	i	i
Cc1cccc(C=Nc2ccc3c4c(cccc24)CC3)c1O	i	i	i	34	i	i
Cc1sc2nc(C3CC3)nc(N3CCN(C(=O)c4ccc(Cl)cc4)CC3)c2c1C	i	i	i	i	37.2	i
CCOc1ccc(NC(=O)Cn2c(=O)n(CCCC(=O)NC3CCN(Cc4ccccc4)CC3)c(=O)c3ccccc32)cc1	i	i	i	i	i	i
CCC(C)N(CCNC(=O)CC1Oc2ccc(C)cc2NC1=O)C1CCCCC1 (centres undefined)	i	i	71	i	i	i
Cc1ccc(CN2CCN(CCCn3cnc4c(OCc5ccccc5)ncnc43)CC2)cc1	i	i	33.4	i	i	i

Bioassay records: PubChem BioAssay, The Scripps Research Institute Molecular Screening Center
